The nature of data set [1]: folding enthalpy; higher = less favourable; fluorescence melt of hairpins on a sequencing array, two-state fit. Particulars: sodium 0.088 M. The procedure, abridged: (§1)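 In 50 mM Na-HEPES pH 8.0 containing 25 mM NaCl, hairpins from the library on a sequenced MiSeq flow cell were imaged for Cy3 fluorescence at 2.5 °C steps up to 60 °C, with Cy3 and quencher oligos annealed. After normalisation to pre-quench Cy3 and to control constructs, two-state fits with bootstrapping gave melting temperature and folding enthalpy. Four replicates were combined by inverse-variance weighting, and fitted temperatures were shifted up by 9.35 °C to match UV melts.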

Data set [2] is described as follows: melting temperature; fluorescence melt of hairpins on a sequencing array, two-state fit, raised by 9.35 °C to match UV melts. To be noted: sodium 0.088 M. The method in brief:
as §1

The record followed here is the array DNA melting data of Ke et al. (doi:10.1101/2024.01.08.574731).

For GATCTCCGGGGAGATC ((((((....)))))), the folding enthalpy in data set [1] was -43.9 kcal/mol. Further, the Tm in data set [2] came to 55.7 °C.

Take GATCTCCGTGAGATC ((((((...)))))): the folding enthalpy in data set [1] is -36.2 kcal/mol. Further, the Tm in data set [2] is 56.3 °C.

Take GATCTCCGTGGAGATC ((((((....)))))): the folding enthalpy in data set [1] was -47.9 kcal/mol. For the same sequence, the Tm in data set [2] turned out to be 59.2 °C.

GATCTCCTAGGAGATC ((((((....)))))): the folding enthalpy in data set [1] was -36 kcal/mol. Further, the Tm in data set [2] came to 57.8 °C.

GATCTCCTCGGAGATC ((((((....)))))): the folding enthalpy in data set [1] was -52.8 kcal/mol. Further, the Tm in data set [2] came to 58 °C.

On to GATCTCCTGAGAGATC ((((((....)))))), for which, in data set [1], the folding enthalpy is -39 kcal/mol. Further, the Tm in data set [2] was determined as 53.2 °C.

In the case of GATCTCCTGGGAGATC ((((((....)))))), in data set [1], the folding enthalpy was -43.3 kcal/mol. In addition, the Tm in data set [2] was 56.5 °C.

On to GATCTCCTTTGAGATC ((((((....)))))), for which the folding enthalpy in data set [1] was -39.6 kcal/mol. The Tm in data set [2] stood at 51.7 °C.

Regarding GATCTCGACCGAGATC ((((((....)))))), in data set [1], the folding enthalpy was -51.9 kcal/mol. Also, in data set [2], the Tm was 56.1 °C.

For the sequence GATCTCGAGGAGATC ((((((...)))))), in data set [1], the folding enthalpy is -34.5 kcal/mol. Also, the Tm in data set [2] was 52.8 °C.

In the case of GATCTCGATGAGATC ((((((...)))))), in data set [1], the folding enthalpy was -37.2 kcal/mol. For the same sequence, the Tm in data set [2] amounted to 53 °C.

GATCTCGATTGAGATC ((((((....)))))): the folding enthalpy in data set [1] is -39.4 kcal/mol. Moreover, the Tm in data set [2] came out at 51.7 °C.

For the sequence GATCTCGCAAGAGATC ((((((....)))))), the folding enthalpy in data set [1] is -37.5 kcal/mol. Besides, the Tm in data set [2] turned out to be 67.3 °C.

For GATCTCGCGGAGATC ((((((...)))))), in data set [1], the folding enthalpy is -35.4 kcal/mol. In data set [2], the Tm worked out at 54.9 °C.

With GATCTCGCTAGAGATC ((((((....)))))), the folding enthalpy in data set [1] is -43.5 kcal/mol. For the same sequence, the Tm in data set [2] came out at 67.6 °C.

In the case of GATCTCGCTGAGATC ((((((...)))))), in data set [1], the folding enthalpy was -43.6 kcal/mol. The Tm in data set [2] worked out at 53.8 °C.

Turning to GATCTCGCTTGAGATC ((((((....)))))), in data set [1], the folding enthalpy is -36.8 kcal/mol. The Tm in data set [2] worked out at 54.4 °C.

Consider GATCTCGGAAACGAGACC (.(((((....))))).), for which, in data set [1], the folding enthalpy was -16.5 kcal/mol. In data set [2], the Tm amounted to 40.7 °C.

On to GATCTCGGAAGAGATC ((((((....)))))), for which the folding enthalpy in data set [1] is -37.4 kcal/mol. In data set [2], the Tm was 63.6 °C.

On to GATCTCGGGGAGATC ((((((...)))))), for which the folding enthalpy in data set [1] was -30.2 kcal/mol. In addition, the Tm in data set [2] stood at 54.3 °C.

Consider GATCTCGGTAGAGATC ((((((....)))))), for which the folding enthalpy in data set [1] was -32.7 kcal/mol. The Tm in data set [2] worked out at 66.5 °C.

For the sequence GATCTCGTAGAGATC ((((((...)))))), the folding enthalpy in data set [1] was -37.2 kcal/mol. Also, the Tm in data set [2] is 67.9 °C.

Regarding GATCTCGTCCGAGATC ((((((....)))))), in data set [1], the folding enthalpy is -38.4 kcal/mol. Further, the Tm in data set [2] amounted to 60.5 °C.

In the case of GATCTCGTCGGAGATC ((((((....)))))), the folding enthalpy in data set [1] is -43.5 kcal/mol. For the same sequence, the Tm in data set [2] is 54.5 °C.

In the case of GATCTCGTGCGAGATC ((((((....)))))), the folding enthalpy in data set [1] was -54.9 kcal/mol. Besides, the Tm in data set [2] is 56.3 °C.

For GATCTCGTTCGAGATC ((((((....)))))), in data set [1], the folding enthalpy is -41.4 kcal/mol. The Tm in data set [2] stood at 60.9 °C.

In the case of GATCTCTAAGAGATC ((((((...)))))), the folding enthalpy in data set [1] was -31.5 kcal/mol. In addition, in data set [2], the Tm was 51.5 °C.

Turning to GATCTCTACAGAGATC ((((((....)))))), in data set [1], the folding enthalpy is -45.2 kcal/mol. In addition, the Tm in data set [2] was 55.8 °C.

Regarding GATCTCTACGAGATC ((((((...)))))), the folding enthalpy in data set [1] is -40 kcal/mol. The Tm in data set [2] is 55.1 °C.

In the case of GATCTCTACGGAGATC ((((((....)))))), in data set [1], the folding enthalpy is -36 kcal/mol. Further, the Tm in data set [2] was 55.6 °C.

Turning to GATCTCTCAGGAGATC ((((((....)))))), in data set [1], the folding enthalpy is -48 kcal/mol. Moreover, the Tm in data set [2] worked out at 54.2 °C.

In the case of GATCTCTCGAGAGATC ((((((....)))))), the folding enthalpy in data set [1] is -40.5 kcal/mol. The Tm in data set [2] stood at 54.1 °C.

Regarding GATCTCTCTAGAGATC ((((((....)))))), the folding enthalpy in data set [1] is -37.4 kcal/mol. Besides, in data set [2], the Tm worked out at 56.3 °C.

GATCTCTGCAGAGATC ((((((....)))))): the folding enthalpy in data set [1] was -41.6 kcal/mol. The Tm in data set [2] came to 57 °C.

Regarding GATCTCTGGAGAGATC ((((((....)))))), in data set [1], the folding enthalpy was -34.4 kcal/mol. Also, the Tm in data set [2] amounted to 53.1 °C.

Take GATCTCTGTCGAGATC ((((((....)))))): in data set [1], the folding enthalpy was -37.4 kcal/mol. Also, the Tm in data set [2] amounted to 51.8 °C.

With GATCTCTTATGAGATC ((((((....)))))), the folding enthalpy in data set [1] is -43.4 kcal/mol. In addition, in data set [2], the Tm was 54.1 °C.

On to GATCTCTTGGGAGATC ((((((....)))))), for which, in data set [1], the folding enthalpy is -40.4 kcal/mol. For the same sequence, in data set [2], the Tm turned out to be 54 °C.

With GATCTCTTTGGAGATC ((((((....)))))), in data set [1], the folding enthalpy is -44.5 kcal/mol. Moreover, in data set [2], the Tm is 55.1 °C.

GATCTCTTTTGAGATC ((((((....)))))): the folding enthalpy in data set [1] is -39.2 kcal/mol. Further, the Tm in data set [2] amounted to 55 °C.

Consider GATCTGACACAGATC ((((((...)))))), for which the folding enthalpy in data set [1] is -35.7 kcal/mol. Also, the Tm in data set [2] stood at 48.1 °C.

GATCTGACCACAGATC ((((((....)))))): the folding enthalpy in data set [1] is -36.3 kcal/mol. Moreover, the Tm in data set [2] is 49 °C.

As to GATCTGAGCTCAGATC ((((((....)))))), the folding enthalpy in data set [1] is -51.6 kcal/mol. In addition, in data set [2], the Tm came to 55.6 °C.

Regarding GATCTGATAACAGATC ((((((....)))))), the folding enthalpy in data set [1] was -35.7 kcal/mol. Besides, the Tm in data set [2] was found to be 47 °C.

For GATCTGATCGCAGATC ((((((....)))))), the folding enthalpy in data set [1] is -11.2 kcal/mol. Moreover, in data set [2], the Tm stood at 42.3 °C.

As to GATCTGATTACAGATC ((((((....)))))), in data set [1], the folding enthalpy was -40.5 kcal/mol. In data set [2], the Tm came out at 50 °C.

For the sequence GATCTGATTGCAGATC ((((((....)))))), the folding enthalpy in data set [1] was -29.1 kcal/mol. For the same sequence, the Tm in data set [2] worked out at 48.2 °C.

With GATCTGCAACCAGATC ((((((....)))))), the folding enthalpy in data set [1] is -31.7 kcal/mol. Further, in data set [2], the Tm is 46.2 °C.

GATCTGCATTCAGATC ((((((....)))))): the folding enthalpy in data set [1] is -39.6 kcal/mol. The Tm in data set [2] amounted to 48.9 °C.

With GATCTGCCACAGATC ((((((...)))))), in data set [1], the folding enthalpy was -31.8 kcal/mol. Besides, the Tm in data set [2] came out at 48.9 °C.

GATCTGCCATCAGATC ((((((....)))))): the folding enthalpy in data set [1] is -46 kcal/mol. In addition, the Tm in data set [2] turned out to be 49.4 °C.

Take GATCTGCCCCCAGATC ((((((....)))))): the folding enthalpy in data set [1] was -34.5 kcal/mol. In data set [2], the Tm is 48.3 °C.

For GATCTGCCCTCAGATC ((((((....)))))), the folding enthalpy in data set [1] is -42.5 kcal/mol. Besides, in data set [2], the Tm amounted to 49.8 °C.

Consider GATCTGCCTACAGATC ((((((....)))))), for which the folding enthalpy in data set [1] was -41.8 kcal/mol. Further, the Tm in data set [2] is 50.8 °C.

As for GATCTGCGAAAGCAAATC (((.(((....))).))), the folding enthalpy in data set [1] was -18.4 kcal/mol. For the same sequence, the Tm in data set [2] turned out to be 36.5 °C.

For GATCTGCGAAAGCATATC (((.(((....))).))), the folding enthalpy in data set [1] was -20.7 kcal/mol. In data set [2], the Tm came out at 41.1 °C.

Turning to GATCTGCGCCCAGATC ((((((....)))))), in data set [1], the folding enthalpy was -29.2 kcal/mol. Besides, the Tm in data set [2] was determined as 48.4 °C.
